In ChEMBL document CHEMBL1142669, “Synthesis and evaluation of double-prodrugs against HIV. Conjugation of D4T with 6-benzyl-1-(ethoxymethyl)-5-isopropyluracil (MKC-442, emivirine)-type reverse transcriptase inhibitors via the SATE prodrug approach” (J Med Chem, 2005):

How the values were obtained:
[1] = tested on: Human immunodeficiency virus 2; test: Effective concentration of compound to inhibit human immunodeficiency virus HIV-2 multiplication in MT-4 infected cells; type: functional, organism-based
Summary of the method: (§1)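 MT-4 cells were infected at 0.005 MOI and cultured 6 days in growth medium (RPMI 1640, 10% heat-inactivated FCS, antibiotics) with the compound dilutions. Infected and uninfected cultures without compound ran in parallel. HIV expression was quantified indirectly by MTT assay. EC50 was interpolated from plots of percent inhibition versus concentration.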

[2] = tested on: Human immunodeficiency virus 2; test: Effective concentration of compound to inhibit human immunodeficiency virus HIV-2 multiplication in thymidine-kinase-deficient CEM cells; type: functional, organism-based; conditions: Human immunodeficiency virus 2, CCRF-CEM
Summary of the method: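 Thymidine-kinase-deficient CEM cells were infected with HIV-2 at 0.005 MOI and incubated 6 days with compound dilutions, alongside infected and uninfected controls without compound. Virus expression was quantified by HIV-2 antigen ELISA. ED50 was interpolated from percent inhibition versus concentration plots; three independent tests.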

[3] = tested on: Human immunodeficiency virus 1; test: Effective concentration of compound to inhibit human immunodeficiency virus HIV-1 wild type strain IIIB multiplication in thymidine-kinase-deficient CEM cells; type: functional, organism-based; conditions: Human immunodeficiency virus 1, CCRF-CEM
Summary of the method: (§2)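 HIV-1 strains HTLV-IIIB (wild type) and N119 (RT Y181C) were grown in H9 cells in RPMI 1640 with 10% heat-inactivated FCS. CEM wt or CEM TK- cells were infected at 0.005 MOI with compound dilutions for 6 days, alongside infected and uninfected controls. HIV expression was read by HIV-1 antigen ELISA. IC50 was interpolated from % inhibition versus concentration plots.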

[4] = tested on: Human immunodeficiency virus 1; test: Effective concentration of compound to inhibit human immunodeficiency virus HIV-1 wild type strain IIIB multiplication in MT-4 infected cells; type: functional, organism-based; summary of the method: as §1
[5] = tested on: Human immunodeficiency virus 1; test: Effective concentration of compound to inhibit human immunodeficiency virus HIV-1 strain N119 multiplication in MT-4 infected cells; type: functional, organism-based; summary of the method: as §1
[6] = tested on: Human immunodeficiency virus 2; test: Effective concentration of compound to inhibit human immunodeficiency virus HIV-2 multiplication in CEM wild type cells; type: functional, organism-based; conditions: Human immunodeficiency virus 2, CCRF-CEM
Summary of the method: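 CEM wild-type cells were infected at 0.005 MOI and held 6 days in growth medium containing the compound dilutions, alongside untreated infected and uninfected controls. HIV-1 or HIV-2 antigen was detected by ELISA. EC50 was interpolated from plots of percent inhibition versus concentration.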

[7] = tested on: Human immunodeficiency virus 1; test: Effective concentration of compound to inhibit human immunodeficiency virus HIV-1 strain N119 multiplication in CEM wild type cells; type: functional, organism-based; conditions: Human immunodeficiency virus 1, CCRF-CEM; summary of the method: as §2
[8] = tested on: Human immunodeficiency virus 1; test: Effective concentration of compound to inhibit human immunodeficiency virus HIV-1 wild type strain IIIB multiplication in CEM wild type cells; type: functional, organism-based; conditions: Human immunodeficiency virus 1, CCRF-CEM; summary of the method: as §2
CCRF-CEM = test: Cytotoxic concentration was measured in CEM wild-type/thymidine-kinase-deficient CEM Cells; type: functional; conditions: Homo sapiens
Summary of the method: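 Uninfected CEM wild-type and CEM TK- cultures were exposed to the compound dilutions in parallel with the antiviral tests. Cell growth inhibition of 30% versus control cultures was considered significant. CC50 was interpolated from plots of percent inhibition against concentration.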

[9] = tested on: Human immunodeficiency virus 1; test: Effective concentration of compound to inhibit human immunodeficiency virus HIV-1 strain N119 multiplication in thymidine-kinase-deficient CEM cells; type: functional, organism-based; conditions: Human immunodeficiency virus 1, CCRF-CEM; summary of the method: as §2
MT4 = test: Cytotoxic concentration required to reduce the viability of normal uninfected MT-4 cells; type: functional; conditions: Homo sapiens
Summary of the method: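 Uninfected MT-4 cultures were grown with the same compound dilutions as the antiviral assay, run in parallel. A 30% inhibition of cell growth relative to control cultures counted as significant. CC50 was interpolated from plots of percent inhibition versus compound concentration.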

[10] = tested on: Human immunodeficiency virus 2; test: Effective dose was measured against human immunodeficiency virus type 2 in thymidine-kinase-deficient CEM Cells; experiment 3; type: functional; conditions: Human immunodeficiency virus 2, CCRF-CEM; read-out: ED50 (the source's name)
Summary of the method: (§3)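 HIV-2 strain SBL 6669 in CEM TK- cells, infected at 0.005 MOI and kept with compound dilutions for 6 days, with infected and uninfected controls. Readout was HIV-2 antigen ELISA. The 50% effective value was interpolated from % inhibition versus concentration plots. Each line is one of three independent tests.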

[11] = tested on: Human immunodeficiency virus 2; test: Effective dose was measured against human immunodeficiency virus type 2 in thymidine-kinase-deficient CEM Cells; experiment 2; type: functional; conditions: Human immunodeficiency virus 2, CCRF-CEM; read-out: ED50 (the source's name); summary of the method: as §3
[12] = tested on: Human immunodeficiency virus 2; test: Effective dose was measured against human immunodeficiency virus type 2 in thymidine-kinase-deficient CEM Cells; experiment 1; type: functional; conditions: Human immunodeficiency virus 2, CCRF-CEM; read-out: ED50 (the source's name); summary of the method: as §3

Structure (SMILES): Cc1cn([C@H]2C=C[C@@H](CO)O2)c(=O)[nH]c1=O [STAVUDINE]
- EC50 [1]: 500 nM
- EC50 [2]: > 10000 nM
- EC50 [3]: > 10000 nM
- EC50 [4]: 500 nM
- EC50 [5]: 1800 nM
- EC50 [6]: 100 nM
- EC50 [7]: 800 nM
- EC50 [8]: 300 nM
- CC50 (CCRF-CEM): > 100000 nM
- EC50 [9]: > 10000 nM
- CC50 (MT4): > 100000 nM

Structure (SMILES): CCc1c(Cc2cc(C)cc(C)c2)n(COCc2ccc(O[P@](=O)(OCCSC(=O)C(C)(C)C)OC[C@@H]3C=C[C@H](n4cc(C)c(=O)[nH]c4=O)O3)cc2)c(=O)[nH]c1=O
- EC50 [10]: 2000 nM
- EC50 [1]: 4000 nM
- EC50 [2]: 2000 nM
- EC50 [4]: 3 nM
- EC50 [5]: 400 nM
- EC50 [11]: 2000 nM
- EC50 [6]: 100 nM
- EC50 [12]: 3000 nM
- CC50 (CCRF-CEM): 32000 nM
- CC50 (MT4): 35000 nM

Structure (SMILES): CCc1c(Cc2cc(C)cc(C)c2)n(COCc2ccc(OCc3ccccc3)cc2)c(=O)[nH]c1=O
- EC50 [4]: 30 nM
- EC50 [5]: 300 nM
- CC50 (MT4): 12000 nM

Structure (SMILES): CCc1c(Cc2cc(C)cc(C)c2)n(COC/C=C/c2ccc(OC(=O)c3ccccc3)cc2)c(=O)[nH]c1=O
- EC50 [4]: 5 nM
- EC50 [5]: 1000 nM
- CC50 (MT4): 35000 nM

Structure (SMILES): CCOCn1c(Cc2ccccc2)c(C(C)C)c(=O)n(C(=O)c2ccc(OP(=O)(OCCSC(=O)C(C)(C)C)OCC3C=CC(n4cc(C)c(=O)[nH]c4=O)O3)cc2)c1=O (centres undefined)
- EC50 [10]: 4000 nM
- EC50 [2]: 3000 nM
- EC50 [3]: 6 nM
- EC50 [4]: 30 nM
- EC50 [5]: 2700 nM
- EC50 [11]: 3000 nM
- EC50 [6]: 20 nM
- EC50 [12]: 3000 nM
- EC50 [7]: 30 nM
- EC50 [8]: 30 nM
- CC50 (CCRF-CEM): 32000 nM
- EC50 [9]: 300 nM
- CC50 (MT4): 35000 nM

Structure (SMILES): CCc1c(Cc2cc(C)cc(C)c2)n(COC/C=C/c2ccc(O[P@](=O)(OCCSC(=O)C(C)(C)C)OC[C@@H]3C=C[C@H](n4cc(C)c(=O)[nH]c4=O)O3)cc2)c(=O)[nH]c1=O
- EC50 [10]: 5000 nM
- EC50 [2]: 4000 nM
- EC50 [3]: 5 nM
- EC50 [4]: 40 nM
- EC50 [5]: 3300 nM
- EC50 [11]: 4000 nM
- EC50 [6]: 100 nM
- EC50 [12]: 3000 nM
- EC50 [7]: 300 nM
- EC50 [8]: 10 nM
- CC50 (CCRF-CEM): 32000 nM
- EC50 [9]: 200 nM
- CC50 (MT4): 35000 nM

Structure (SMILES): CCOCn1c(Cc2ccccc2)c(C(C)C)c(=O)[nH]c1=O [EMIVIRINE]
- EC50 [1]: > 10000 nM
- EC50 [2]: > 10000 nM
- EC50 [3]: > 10000 nM
- EC50 [5]: 79000 nM
- EC50 [6]: > 10000 nM
- EC50 [7]: > 100000 nM
- EC50 [8]: 30 nM
- CC50 (CCRF-CEM): > 100000 nM
- EC50 [9]: > 10000 nM
- CC50 (MT4): > 100000 nM

Structure (SMILES): CCc1c(Cc2cc(C)cc(C)c2)n(COC/C=C/c2ccc(O)cc2)c(=O)[nH]c1=O
- EC50 [1]: > 10000 nM
- EC50 [2]: > 10000 nM
- EC50 [3]: 6 nM
- EC50 [4]: 20 nM
- EC50 [5]: 2400 nM
- EC50 [6]: > 10000 nM
- EC50 [7]: 400 nM
- EC50 [8]: 2 nM
- CC50 (CCRF-CEM): 32000 nM
- EC50 [9]: 200 nM
- CC50 (MT4): 35000 nM
